Test results from PubChem BioAssay.
The source made the active and inactive calls.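 How the source made its calls, unless noted: active means fluorescence slope after compound addition differing from the mean of all tested samples at 99.7% confidence, mostly higher but some lower; inactive means the rest.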

Tests used:
[1] = inhibitors of TNFa-induced NFkB p65 translocation, primary screen, imaging, HUVEC, MLSMR starter and 10KST1 sets (AID 438;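 active means inhibition above 20% together with a positive visual image hit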;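 further: compound added about 3h40 before a 20 min TNFalpha stimulation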;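 on inhibition: signal is the nuclear over cytoplasmic p65 intensity ratio per well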); details: HUVEC TNFa-induced p65 nuclear translocation; cell count: measured here: nuclei count (cytotoxicity indicator), at 2.08 µM; inhibition: at 2 µM, stronger effect = higher value, 0% TNFa-plus-vehicle, 100% no-TNFa wells
[2] = inhibitors of mutant huntingtin aggregation, primary screen, imaging, exon1htt(103Q)mCFP cells, high-content imaging (AID 483;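 active means visual image review flags a hit and inhibition of aggregation exceeds 20%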;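 further: compound exposure lasted 3 days before fixation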;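 on nuclei count: percent of the per-plate median nuclei count of sample wells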); details: exon1htt(103Q)mCFP cell line, aggregate imaging, at 2 µM; inhibition of aggregation: stronger effect = higher value; nuclei count: measured here: cell count, toxicity
[3] = inhibitors of E-selectin induction by TNFa, primary screen, imaging, HUVEC, immunofluorescence, MLSMR starter and 10KST1 sets (AID 487;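 active means visually confirmed hit in the image check and inhibition above 20%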;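 on inhibition: signal is fraction of cell area covered by stained E-selectin grains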;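 on nuclei count: 100% = median nuclei count of all wells on the same plate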); details: HUVEC TNFalpha-induced E-selectin immunofluorescence imaging, at 2 µM; inhibition: stronger effect = higher value; nuclei count: measured here: cell number, toxicity
[4] = molecular target: Voltage-gated potassium channel subunit beta-2 (Rattus norvegicus) (UniProt P62483); assay: KvBeta enzyme negative modulators, primary screen, biochemical, NADPH fluorescence (AID 622;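 active means fluorescence slope higher than the sample average by over 3 SD, cut at about -0.22 in these data, passing the limit was not always enough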;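 further: slope of raw intensity against log time taken from 70 to 1610 s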); details: recombinant KvBeta, 4-cyanobenzaldehyde reduction, at 10 µM, stronger effect = higher value
Chain of Voltage-gated potassium channel subunit beta-2 (Rattus norvegicus) (P62483 whole entry, looked up): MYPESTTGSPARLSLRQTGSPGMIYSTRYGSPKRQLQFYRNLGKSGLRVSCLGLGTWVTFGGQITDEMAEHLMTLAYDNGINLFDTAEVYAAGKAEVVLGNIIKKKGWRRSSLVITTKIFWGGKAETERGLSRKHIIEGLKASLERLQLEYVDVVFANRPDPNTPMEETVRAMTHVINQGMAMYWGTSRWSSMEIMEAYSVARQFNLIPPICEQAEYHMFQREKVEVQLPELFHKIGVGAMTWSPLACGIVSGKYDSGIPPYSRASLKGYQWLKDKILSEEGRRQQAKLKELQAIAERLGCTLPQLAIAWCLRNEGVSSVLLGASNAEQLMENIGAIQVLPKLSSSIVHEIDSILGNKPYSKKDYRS

[5] = molecular target: Voltage-gated potassium channel subunit beta-2 (Rattus norvegicus) (UniProt P62483); assay: KvBeta positive modulators, primary screen, biochemical, NADPH fluorescence (AID 623;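 active means NADPH fluorescence slope more negative than the mean of all samples by about 3 SD, 99.7% confidence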;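 further: fluorescence intensity change per second fitted from 20 to 320 s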); details: Recombinant KvBeta, NADPH fluorescence decrease slope, 10 min; at 10 µM; stronger effect = lower value
[6] = molecular target: Muscarinic acetylcholine receptor M4 (Homo sapiens) (UniProt P08173); assay: compounds altering M4/GIRK thallium flux, either direction, primary screen, M4 allosteric agonist project, cell-based, HEK293 M4/GIRK, BTC-AM (AID 625); details: at 10 µM, actives lie on both sides;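 further: thallium influx through GIRK channels coupled to M4 in HEK293 cells with BTC-AM dye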
Chain of Muscarinic acetylcholine receptor M4 (Homo sapiens) (P08173 whole entry, looked up): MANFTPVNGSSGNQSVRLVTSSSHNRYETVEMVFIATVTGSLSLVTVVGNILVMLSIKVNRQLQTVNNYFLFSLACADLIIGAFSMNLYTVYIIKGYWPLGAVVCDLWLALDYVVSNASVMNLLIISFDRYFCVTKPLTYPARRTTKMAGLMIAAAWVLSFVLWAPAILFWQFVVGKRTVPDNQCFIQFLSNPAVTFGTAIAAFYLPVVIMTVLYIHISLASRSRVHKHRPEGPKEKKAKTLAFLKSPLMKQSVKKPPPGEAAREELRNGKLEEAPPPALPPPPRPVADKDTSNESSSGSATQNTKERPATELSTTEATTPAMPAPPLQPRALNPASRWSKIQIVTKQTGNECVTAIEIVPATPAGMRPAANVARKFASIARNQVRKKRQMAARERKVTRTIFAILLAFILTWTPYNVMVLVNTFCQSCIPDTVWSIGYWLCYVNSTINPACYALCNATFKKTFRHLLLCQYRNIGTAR
How it was run: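 System: HEK293 cells with M4 receptor and GIRK channels | Incubation: Cells overnight at 37 °C, BTC-AM loading 1 h, reads 2 min total | Technique: Kinetic BTC-AM fluorescence sampled at 1 Hz, 10 s pre-addition baseline | Measure: Post-addition slope, 15–24 s, of baseline-normalized fluorescence | Control set: Carbachol positive, DMSO negative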

[7] = inhibitors of Sendai virus-induced IRF3 signaling, primary screen, TLR/RLR signaling modifier project, cell-based, Sendai virus stimulus, luciferase, 10K MLSCN set (AID 602276;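 active means inhibition at or above 50% at 10 µM; inactive means inhibition below 50%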;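 further: firefly luciferase from ISG56 promoter only with Renilla not read in this screen; 0% = Sendai virus plus DMSO and 100% = medium plus DMSO without virus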); details: HEK293 RL24 IRF3 luciferase reporter, at 10 µM, stronger effect = higher value
[8] = inhibitors of poly I:C-induced TLR3 signaling, primary screen, cell-based, poly I:C stimulus, luciferase, 10K MLSCN set (AID 602277;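 active means inhibition of the reporter signal at or above 50%; inactive means inhibition below 50%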); details: HEK293-TLR3 RL24 IRF3 luciferase reporter, at 10 µM, stronger effect = higher value

Row | Structure (SMILES) | cell count [1] | inhibition [1] | inhibition of aggregation [2] | nuclei count [2] | inhibition [3] | nuclei count [3] | fluorescence slope [4] | NADPH fluorescence slope [5] | fluorescence slope [6] | inhibition [7] | inhibition [8]
1 | COc1ccc(N(CC(=O)N2c3ccccc3CC2C)S(=O)(=O)c2c(C)noc2C)cc1 (stereo unspecified) | 539 | -5.8% (inactive) | -18.3% (inactive) | 118% | -62.5% (inactive) | 116% | -0.395 (inactive) | 9.4e-05 (inactive) | 0.00594 (inactive) | 14.5% (inactive) | 30.9% (inactive)
2 | COc1ccccc1N(CC(=O)NCc1ccccc1)S(C)(=O)=O | 665 | -8.2% (inactive) | 6.6% (inactive) | 106% | -67.8% (inactive) | 114% | -0.28 (inactive) | -4.1e-05 (inactive) | 0.00584 (inactive) | -3.25% (inactive) | 14% (inactive)
3 | Cc1ccc(C(=O)CCC2CCCC2=O)cc1 (stereo unspecified) | 718 | -21.6% (inactive) | -2.7% (inactive) | 86.9% | 22.6% (inactive) | 97.8% | -0.263 (inactive) | -3.8e-05 (inactive) | 0.00558 (inactive) | -20.4% (inactive) | -124% (inactive)
4 | CC(C)(C)NC(=O)Nc1ccccc1C(N)=O | 657 | 1.6% (inactive) | -14.8% (inactive) | 108% | -34.5% (inactive) | 107% | -0.539 (inactive) | -8e-06 (inactive) | 0.0058 (inactive) | 3.23% (inactive) | -20.8% (inactive)
5 | S=c1[nH]nc(COc2ccccc2)n1C1CCCCC1 | 552 | 8% (inactive) | 18.7% (inactive) | 91.7% | 48.2% (inactive) | 105% | -0.553 (inactive) | -3e-06 (inactive) | 0.0103 (inactive) | -4.8% (inactive) | 10.9% (inactive)
6 | COc1ccc2c(C(=O)CN(C)C3CCCCC3)c[nH]c2c1 | 533 | -0.9% (inactive) | -4.4% (inactive) | 82.5% | -20.8% (inactive) | 96.7% | -0.561 (inactive) | -2.1e-05 (inactive) | 0.0054 (inactive) | 20.8% (inactive) | 39.7% (inactive)
7 | Cc1ncoc1C(=O)Nc1cccc(Cl)c1C | 540 | -14.2% (inactive) | 52.7% (active) | 56.4% | -38.5% (inactive) | 116% | -0.302 (inactive) | 8.7e-06 (inactive) | 0.00599 (inactive) | -22.6% (inactive) | -46.1% (inactive)
8 | COc1ccc(CN(C(=O)CNC(=O)c2ccco2)C(C(=O)NC2CCCC2)c2ccco2)cc1 (stereo unspecified) | 510 | 7.2% (inactive) | 3.1% (inactive) | 105% | -62.9% (inactive) | 123% | -0.592 (inactive) | -1.6e-05 (inactive) | 0.00679 (inactive) | -14.2% (inactive) | -26.3% (inactive)
9 | CCOC(=O)N1CCN(C(=O)Nc2ccc(Cl)cc2)CC1 | 356 | -3.2% (inactive) | 10.6% (inactive) | 99.4% | 21.3% (inactive) | 103% | -0.462 (inactive) | -4.1e-05 (inactive) | 0.00495 (inactive) | 10.8% (inactive) | 3.42% (inactive)
10 | COc1ccccc1NC(=O)CC(NCc1ccccc1)C(=O)O (stereo unspecified) | 405 | -8.3% (inactive) | -9.7% (inactive) | 63.1% | 14.4% (inactive) | 100% | -0.223 (inactive) | -1.3e-05 (inactive) | 0.00589 (inactive) | 8.88% (inactive) | 5.77% (inactive)
11 | Cc1ccccc1CNS(=O)(=O)c1ccc2c(c1)OCCO2 | 450 | 3.6% (inactive) | 2.1% (inactive) | 108% | -11.6% (inactive) | 96.6% | -0.558 (inactive) | -1.9e-05 (inactive) | 0.00348 (inactive) | 7.7% (inactive) | 11.3% (inactive)
12 | O=C(O)CCCNS(=O)(=O)c1ccc(NCc2ccccc2)c(C(=O)O)c1 | 687 | 6.7% (inactive) | 2.8% (inactive) | 87.1% | 7% (inactive) | 91.1% | -0.343 (inactive) | -5e-05 (inactive) | 0.00502 (inactive) | 10.5% (inactive) | 10.3% (inactive)
13 | Cc1c(Br)c(C(F)(F)F)nn1CC(=O)NCCN1CCOCC1 | 412 | 1.6% (inactive) | 0.2% (inactive) | 86.5% | -39.7% (inactive) | 114% | -0.553 (inactive) | -5.2e-05 (inactive) | 0.00496 (inactive) | 1.54% (inactive) | 21.8% (inactive)
14 | COc1ccccc1C(=O)NCCc1nc2ccccc2n1C | 564 | -11.3% (inactive) | -5.2% (inactive) | 113% | 15.5% (inactive) | 101% | -0.294 (inactive) | -2.3e-05 (inactive) | 0.00691 (inactive) | -9.79% (inactive) | -4.78% (inactive)
15 | CCOC(=O)C1CCCN(C(=O)c2ccc(CS(=O)(=O)Cc3ccccc3C)o2)C1 (stereo unspecified) | 419 | 10.9% (inactive) | 19.5% (inactive) | 76.5% | -57.8% (inactive) | 93.9% | -0.595 (inactive) | 4.2e-06 (inactive) | 0.00695 (inactive) | -2.6% (inactive) | 5.13% (inactive)
16 | CCOc1ncccc1C(=O)OCC(=O)Nc1ncc(C(F)(F)F)cc1Cl | 474 | -12.1% (inactive) | -26.1% (inactive) | 80.7% | -29% (inactive) | 108% | -0.588 (inactive) | 2.6e-05 (inactive) | 0.00542 (inactive) | 22.1% (inactive) | 18% (inactive)
17 | COc1cc(C(=O)Nc2ccc3c(c2)C(=O)N(CCC(=O)O)C3=O)cc(OC)c1OC | 469 | 2% (inactive) | 4.8% (inactive) | 89.5% | -37.8% (inactive) | 87.3% | -0.488 (inactive) | -4.2e-05 (inactive) | 0.00491 (inactive) | 12.6% (inactive) | 18% (inactive)
18 | CCOc1ccccc1N1CCN(c2nc(N)c(C#N)c(CC#N)c2C#N)CC1 | 687 | -1.7% (inactive) | -18.6% (inactive) | 88.7% | -68.9% (inactive) | 105% | -0.592 (inactive) | -1e-05 (inactive) | 0.00416 (inactive) | 20.4% (inactive) | 17.9% (inactive)
19 | N#CC(C(=O)C1CCCCC1)c1nc2ccccc2[nH]1 (stereo unspecified) | 723 | -2% (inactive) | -11.3% (inactive) | 101% | -107% (inactive) | 128% | -0.6 (inactive) | 3e-06 (inactive) | 0.00531 (inactive) | 4.07% (inactive) | -10.7% (inactive)
20 | CCOc1cc(C(=O)N2CCN(c3ccccc3)CC2)cc(OCC)c1OCC | 284 | 14.5% (inactive) | 39.7% (active) | 88.2% | 11.1% (inactive) | 90.3% | -0.559 (inactive) | -2.8e-05 (inactive) | 0.00369 (inactive) | 12.4% (inactive) | 15.3% (inactive)
21 | Cc1cccc(NC(=O)CCn2ccnc2C)c1 | 628 | 1.2% (inactive) | -6.6% (inactive) | 96.8% | -65.9% (inactive) | 93% | -0.574 (inactive) | -5e-05 (inactive) | 0.00688 (inactive) | 10.5% (inactive) | 8.13% (inactive)
22 | CC(=O)N(c1ccc(N(C(C)=O)S(=O)(=O)c2cccs2)cc1)S(=O)(=O)c1cccs1 | 458 | 1.3% (inactive) | 11.2% (inactive) | 99.2% | -45.8% (inactive) | 99.4% | -0.472 (inactive) | -0.000256 (inactive) | 0.00408 (inactive) | 4.25% (inactive) | 7.23% (inactive)
23 | O=C(O)CSc1ccc2ccccc2n1 | 418 | 3.6% (inactive) | 1.4% (inactive) | 106% | 15.7% (inactive) | 102% | -0.525 (inactive) | -3.7e-05 (inactive) | 0.00444 (inactive) | 19% (inactive) | 23.8% (inactive)
24 | C=C(C)Cn1c(SCC)nc2ccccc2c1=O | 399 | -5% (inactive) | 13.5% (inactive) | 98.7% | -26.7% (inactive) | 94.5% | -0.454 (inactive) | -0.000357 (inactive) | 0.0055 (inactive) | 9.69% (inactive) | 22.7% (inactive)
25 | COc1ccc(N2CCN(C(c3cccc(OC)c3OC)c3nnnn3C3CCCC3)CC2)cc1 (stereo unspecified) | 709 | 20% (inactive) | -7.2% (inactive) | 96.3% | 36.9% (inactive) | 76.2% | -0.508 (inactive) | 9.8e-05 (inactive) | 0.00439 (inactive) | -1.29% (inactive) | 21.9% (inactive)
26 | CCc1nnc(NC(=O)C2CCN(c3nccc(C)n3)CC2)s1 | 533 | 0.5% (inactive) | 0.2% (inactive) | 103% | -13.3% (inactive) | 96.9% | -0.317 (inactive) | -3.6e-05 (inactive) | 0.00544 (inactive) | 11% (inactive) | 14.7% (inactive)
